Experiments:
Mus musculus = species: Mus musculus; assay: Ability to inhibit apomorphine-induced climbing behavior in mice.; format: functional
Outline: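 Male CD-1 mice (18–30 g) were adapted for 1 h in wire-mesh cages, 8 per dose group. Distilled water or drug was given ip 30 or 60 min before apomorphine 1.5 mg/kg sc.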

Rattus norvegicus [1] = assay: Social interaction of rats was determined after 1 hr of intraperitoneal administration at 0.5 mg/kg; format: functional
Outline: (§1)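 Pairs of male Wistar rats (200–275 g) were acclimated to the arena for 8 min on two days. On day 3, unfamiliar pairs were formed, six pairs per group, and dosed with drug or vehicle. Interaction time and total activity were compared by one-way ANOVA with Duncan's test.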

Rattus norvegicus [2] = assay: Intracranial self stimulation in rat was determined after 1 hr of intraperitoneal administration of the compound; format: functional; conditions: ip
Outline: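 Male Wistar rats (300–400 g) with chronic electrodes in the medial forebrain bundle at the preoptic level, trained after 2 weeks of recovery to lever-press for biphasic square-wave pulse trains. Once baseline responding was stable, drug was given (3–6 per dose group) and compared with nondrug controls. ED50 was calculated by linear regression on percent change from control.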

Rattus norvegicus [3] = assay: Pole climb avoiding activity in rats was determined after 1 hr of intraperitoneal administration of the compound; format: functional; conditions: ip
Outline: (§2)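 Male Long Evans rats trained to 80% avoidance in a discrete-trial signaled pole-climb paradigm: 25 trials per 50 min session, maximum 26 s of shock per trial. Distilled water or drug was given ip, 6 per dose group, at a 60 min pretreatment. Avoidance responses and escape failures were compared with water controls. ED50 by linear regression.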

Rattus norvegicus [4] = assay: Pole climb escape failures of rats was determined after 1 hr of intraperitoneal administration of the compound; format: functional; conditions: ip; outline: as §2
Rattus norvegicus [5] = assay: Induction of catalepsy in rats was determined after 1 hr of intraperitoneal administration of the compound; format: functional; conditions: ip
Outline: (§3)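 Male Wistar rats (150–250 g), 6–10 per dose group, dosed ip with distilled water or drug. Each hour for 6 h, forepaws were placed on an elevated wooden bar; remaining there 60 s counted as cataleptic.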

Rattus norvegicus [6] = species: Rattus norvegicus; assay: Ability to block apomorphine-induced stereotypy in rats.; format: functional
Outline: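 Male Wistar rats (150–250 g), 6–10 per dose group, given distilled water or test drug ip; apomorphine 1.5 mg/kg sc 50 min later. Rats were placed singly in cages and scored 10 min afterwards for continuous stereotyped licking or sniffing. Inhibition was the number of animals protected versus controls. ED50 was obtained by probit analysis.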

Rattus norvegicus [7] = assay: Social interaction of rats was determined after 1 hr of intraperitoneal administration at 10 mg/kg; format: functional
Outline: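 Pairs of male Wistar rats (200–275 g) were acclimated to the arena for 8 min on two consecutive days. On day 3, unfamiliar rats (six pairs/group) got drug or vehicle, and 30 or 60 min later they were paired and observed for 5 min. Social interaction time and total activity were compared with controls by one-way ANOVA and Duncan's test.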

Rattus norvegicus [8] = assay: Antipsychotic efficacy of compound at intraperitoneal dose of 20 mg/kg on 1.8 (A10 units) dopamine neurons in the mesolimbic region of rat; format: functional
Outline: (§4)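 Male Wistar rats (280–360 g) were dosed ip once daily for 21 days with compound suspended in distilled water plus 1 drop Tween 80; vehicle rats served as controls. Sampling began 2 h after the last dose under chloral hydrate anesthesia (400 mg/kg ip). Spontaneously active A9 and A10 dopamine units were counted per 12 tracks. Groups were compared by one-way ANOVA with Newman–Keuls post hoc.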

Rattus norvegicus [9] = assay: Side effect liability of compound at intraperitoneal dose of 20 mg/kg on 13.7 (A9 units)dopamine neurons in the nigrostriatal in rat; format: functional; outline: as §4
Rattus norvegicus [10] = assay: Induction of catalepsy in rats was determined after 1 hr of intraperitoneal administration at 80 mg/kg; format: functional
Outline: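 Male Wistar rats (150–250 g, 6–10/dose group) were dosed ip with compound or distilled water. Every hour for 6 h after dosing, the forepaws were placed on an elevated wooden bar, and a rat was scored cataleptic if the paws stayed on the bar for 60 s.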

Rattus norvegicus [11] = assay: Antagonistic activity administered intraperitoneally on head twitches induced by 5- HTP; format: functional; conditions: ip
Outline: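 Male Wistar rats (180–280 g), groups of eight. L-5-HTP given ip (240 mg/10 mL distilled water with Tween 80); compounds given ip 30 min after 5-HTP. At 60 min post-5-HTP, head twitches were counted for 10 min per rat under white noise, then expressed as percent change from vehicle. Dose–response used 3–4 dose groups; ED50 by linear regression.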

Rattus norvegicus [12] = assay: Social interaction of rats was determined after 1 hr of intraperitoneal administration at […]; format: functional
Rattus norvegicus [13] = assay: Antipsychotic efficacy of compound at intraperitoneal dose of 0.5 mg/kg on 6.8 (A10 units) dopamine neurons in the mesolimbic region of rat; format: functional
Rattus norvegicus [14] = assay: Side effect liability of compound at intraperitoneal dose of 0.5 mg/kg on 6.2 (A9 units)dopamine neurons in the nigrostriatal in rat; format: functional
Rattus norvegicus [15] = assay: Induction of catalepsy in rats was determined after 2 hr of intraperitoneal administration of the compound; format: functional; conditions: ip; outline: as §3
[16] = biological target: T1, 5-hydroxytryptamine receptor 1A (Mus musculus, UniProt Q64264); assay: Binding affinity against 5-hydroxytryptamine 1A receptor was determined using [3H]-8-OH-DPAT radioligand
T1 sequence (Q64264 whole entry): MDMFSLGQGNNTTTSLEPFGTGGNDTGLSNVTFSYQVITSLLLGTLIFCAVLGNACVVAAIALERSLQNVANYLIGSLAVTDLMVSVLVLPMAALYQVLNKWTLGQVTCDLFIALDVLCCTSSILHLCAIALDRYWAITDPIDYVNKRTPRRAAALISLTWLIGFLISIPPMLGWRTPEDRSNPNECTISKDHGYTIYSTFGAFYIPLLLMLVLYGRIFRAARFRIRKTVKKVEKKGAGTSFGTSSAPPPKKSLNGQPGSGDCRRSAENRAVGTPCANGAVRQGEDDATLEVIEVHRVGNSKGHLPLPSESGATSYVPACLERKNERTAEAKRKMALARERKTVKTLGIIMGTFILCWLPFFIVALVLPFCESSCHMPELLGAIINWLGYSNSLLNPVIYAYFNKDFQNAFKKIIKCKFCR

[17] = biological target: 5-hydroxytryptamine receptor 2A (Bos taurus, UniProt Q75Z89); assay: Binding affinity against 5-hydroxytryptamine 2 receptor was determined using [ [3H]spiperone radioligand
5-hydroxytryptamine receptor 2A, sequence (Q75Z89 whole entry): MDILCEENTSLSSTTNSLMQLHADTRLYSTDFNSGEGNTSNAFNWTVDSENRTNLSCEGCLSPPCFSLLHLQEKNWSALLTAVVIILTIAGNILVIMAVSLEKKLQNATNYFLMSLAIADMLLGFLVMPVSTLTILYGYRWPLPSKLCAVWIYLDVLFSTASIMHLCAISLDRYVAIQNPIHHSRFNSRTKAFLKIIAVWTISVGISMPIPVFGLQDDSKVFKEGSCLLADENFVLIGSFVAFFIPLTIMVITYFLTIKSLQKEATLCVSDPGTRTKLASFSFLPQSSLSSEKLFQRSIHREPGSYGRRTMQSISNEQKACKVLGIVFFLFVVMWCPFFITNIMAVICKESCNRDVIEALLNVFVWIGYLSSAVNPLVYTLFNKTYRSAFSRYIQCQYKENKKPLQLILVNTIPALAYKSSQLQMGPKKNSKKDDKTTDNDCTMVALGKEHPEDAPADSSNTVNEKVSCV

[18] = biological target: Serotonin 2 (5-HT2) receptor (Rattus norvegicus, UniProt P30994+P08909+P14842); assay: Affinity for 5-hydroxytryptamine 2 receptor binding sites by its ability to displace [3H]spiperone from rat frontal cortex.
D(1A) dopamine receptor = D(1A) dopamine receptor (Mus musculus, UniProt Q61616); assay: Binding affinity against Dopamine receptor D1 was determined using [3H]SCH-23390 radioligand
D(1A) dopamine receptor, sequence (Q61616 whole entry): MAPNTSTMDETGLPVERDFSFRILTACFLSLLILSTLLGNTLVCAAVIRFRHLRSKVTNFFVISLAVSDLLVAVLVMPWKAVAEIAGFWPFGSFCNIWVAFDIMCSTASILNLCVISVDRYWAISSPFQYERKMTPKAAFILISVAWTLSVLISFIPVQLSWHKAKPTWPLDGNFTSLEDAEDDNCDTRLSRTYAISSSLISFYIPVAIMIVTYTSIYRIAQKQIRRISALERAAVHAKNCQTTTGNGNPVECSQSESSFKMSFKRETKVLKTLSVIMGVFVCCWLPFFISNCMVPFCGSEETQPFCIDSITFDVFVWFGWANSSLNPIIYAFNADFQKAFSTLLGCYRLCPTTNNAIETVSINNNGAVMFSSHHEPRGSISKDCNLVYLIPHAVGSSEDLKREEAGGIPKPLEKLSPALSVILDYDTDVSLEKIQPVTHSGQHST

[19] = biological target: Muscarinic acetylcholine receptor M3 (Rattus norvegicus, UniProt P08483); assay: Binding affinity against Muscarinic acetylcholine receptor using [3H]quinuclidinyl benzilate
Muscarinic acetylcholine receptor M3, sequence (P08483 whole entry): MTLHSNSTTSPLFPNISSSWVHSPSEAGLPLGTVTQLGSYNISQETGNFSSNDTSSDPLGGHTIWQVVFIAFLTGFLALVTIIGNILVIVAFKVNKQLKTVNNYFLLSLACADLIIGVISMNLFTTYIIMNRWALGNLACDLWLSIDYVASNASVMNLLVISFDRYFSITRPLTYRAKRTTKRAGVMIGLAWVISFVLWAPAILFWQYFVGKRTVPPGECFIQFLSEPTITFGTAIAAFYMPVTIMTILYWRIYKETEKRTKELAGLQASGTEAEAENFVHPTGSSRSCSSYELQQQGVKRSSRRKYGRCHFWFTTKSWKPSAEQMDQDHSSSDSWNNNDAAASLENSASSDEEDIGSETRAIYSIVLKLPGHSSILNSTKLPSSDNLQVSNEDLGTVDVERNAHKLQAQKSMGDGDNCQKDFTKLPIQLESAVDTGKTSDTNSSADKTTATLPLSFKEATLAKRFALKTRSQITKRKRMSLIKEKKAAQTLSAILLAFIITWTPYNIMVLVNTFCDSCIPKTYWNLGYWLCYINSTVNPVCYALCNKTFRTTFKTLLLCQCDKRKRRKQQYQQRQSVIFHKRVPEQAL

Rattus norvegicus [20] = assay: Social interaction of rats was determined after 1 hr of intraperitoneal administration at 1 mg/kg; format: functional; outline: as §1
Rattus norvegicus [21] = assay: Side effect liability of compound at intraperitoneal dose of 5 mg/kg on 16.1 (A9 units)dopamine neurons in the nigrostriatal in rat; format: functional
Rattus norvegicus [22] = assay: Antipsychotic efficacy of compound at intraperitoneal dose of 10 mg/kg on 6.1 (A10 units)dopamine neurons in the mesolimbic in rat; format: functional
Rattus norvegicus [23] = assay: Antipsychotic efficacy of compound at intraperitoneal dose of 5 mg/kg on 6.1 dopamine neurons in the mesolimbic (A10) units in rat; format: functional
Rattus norvegicus [24] = assay: Side effect liability of compound at intraperitoneal dose of 10 mg/kg on 16.1 (A9 units) dopamine neurons in the nigrostriatal in rat; format: functional
Rattus norvegicus [25] = assay: Intracranial self stimulation in rat was determined after 1 hr of oral administration of the compound; format: functional
[26] = biological target: Sigma non-opioid intracellular receptor 1 (Homo sapiens, UniProt Q99720); assay: Binding affinity against sigma receptor using [3H]-( +)-SKF10,047 radioligand
Sigma non-opioid intracellular receptor 1, sequence (Q99720 whole entry): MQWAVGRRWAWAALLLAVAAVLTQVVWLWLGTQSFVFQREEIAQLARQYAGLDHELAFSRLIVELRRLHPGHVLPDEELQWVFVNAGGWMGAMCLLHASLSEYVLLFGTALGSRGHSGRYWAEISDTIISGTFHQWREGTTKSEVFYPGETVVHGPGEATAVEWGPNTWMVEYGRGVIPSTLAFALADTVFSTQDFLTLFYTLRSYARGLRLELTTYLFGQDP

Cc1nc2n(c(=O)c1CCN1CCC(c3noc4cc(F)ccc34)CC1)CCCC2 [RISPERIDONE]
ED50 (Mus musculus): 0.062 mg/kg | Activity (Rattus norvegicus [1]): 27% | ED50 (Rattus norvegicus [2]): 0.13 mg/kg | ED50 (Rattus norvegicus [3]): 0.48 mg/kg | ED50 (Rattus norvegicus [4]): 1.3 mg/kg | ED50 (Rattus norvegicus [5]): 5.7 mg/kg | ED50 (Rattus norvegicus [6]): 3.2 mg/kg

CN1CCN(C2=Nc3cc(Cl)ccc3Nc3ccccc32)CC1 [CLOZAPINE]
Activity (Rattus norvegicus [7]): 39% | Change (Rattus norvegicus [8]): -79% | Change (Rattus norvegicus [9]): 37% | ED50 (Rattus norvegicus [2]): 7.4 mg/kg | ED50 (Rattus norvegicus [3]): 11.3 mg/kg | ED50 (Rattus norvegicus [4]): 29.3 mg/kg | Activity (Rattus norvegicus [10]): 0% | ED50 (Rattus norvegicus [6]): > 40 mg/kg | ED50 (Rattus norvegicus [11]): 0.43 mg/kg

O=C(CCCN1CCC(O)(c2ccc(Cl)cc2)CC1)c1ccc(F)cc1 [HALOPERIDOL]
ED50 (Mus musculus): 0.11 mg/kg | Activity (Rattus norvegicus [12]): -26% | Change (Rattus norvegicus [13]): -35% | Change (Rattus norvegicus [14]): -30% | ED50 (Rattus norvegicus [2]): 0.077 mg/kg | ED50 (Rattus norvegicus [3]): 0.043 mg/kg | ED50 (Rattus norvegicus [4]): 0.22 mg/kg | ED50 (Rattus norvegicus [15]): 0.65 mg/kg | ED50 (Rattus norvegicus [6]): 0.6 mg/kg | ED50 (Rattus norvegicus [11]): 0.29 mg/kg

COc1cc(C(C)=O)ccc1OCCCN1CCC(c2noc3cc(F)ccc23)CC1 [ILOPERIDONE]
IC50 [16]: 210 nM | IC50 [17]: 9 nM | IC50 [18]: 9 nM | IC50 (D(1A) dopamine receptor): 750 nM | ED50 (Mus musculus): 0.095 mg/kg | IC50 [19]: > 1000 nM | Activity (Rattus norvegicus [20]): 31% | Change (Rattus norvegicus [21]): 81% | Change (Rattus norvegicus [22]): -40% | Change (Rattus norvegicus [23]): -41% | Change (Rattus norvegicus [24]): 45% | ED50 (Rattus norvegicus [2]): 0.15 mg/kg | ED50 (Rattus norvegicus [25]): 1.03 mg/kg | ED50 (Rattus norvegicus [3]): 0.7 mg/kg | ED50 (Rattus norvegicus [4]): 5.2 mg/kg | ED50 (Rattus norvegicus [5]): 30.7 mg/kg | ED50 (Rattus norvegicus [6]): 34.8 mg/kg | ED50 (Rattus norvegicus [11]): 0.07 mg/kg | IC50 [26]: 64 nM
